Changes are numbered by the printed parent chain.
Assays:
[1] = Ratio of fAUC in brain to plasma of scopolamine-induced Wistar rat model at 0.1 mg/kg, po measured after 1 hr; type: ADME, organism-based; conditions: brain and plasma, read-out: Ratio AUC
[2] = Toxicity in dog assessed as induction of loose stool at 0.3 mg/kg, po using spray-dried dispersion formulation; type: organism-based, Canis lupus familiaris; conditions: in vivo
[3] = Intrinsic clearance in human liver microsome; type: ADME; conditions: liver microsomes, read-out: CLH
[4] = Ratio of fAUC in dog brain to plasma; type: ADME, cell-free, Canis lupus familiaris; conditions: brain and plasma, read-out: Ratio AUC
[5] = target: Dual 3',5'-cyclic-AMP and -GMP phosphodiesterase 11A (Homo sapiens, UniProt Q9HCR9); assay: Inhibition of PDE11A4 (unknown origin)
Dual 3',5'-cyclic-AMP and -GMP phosphodiesterase 11A, sequence (Q9HCR9 whole entry): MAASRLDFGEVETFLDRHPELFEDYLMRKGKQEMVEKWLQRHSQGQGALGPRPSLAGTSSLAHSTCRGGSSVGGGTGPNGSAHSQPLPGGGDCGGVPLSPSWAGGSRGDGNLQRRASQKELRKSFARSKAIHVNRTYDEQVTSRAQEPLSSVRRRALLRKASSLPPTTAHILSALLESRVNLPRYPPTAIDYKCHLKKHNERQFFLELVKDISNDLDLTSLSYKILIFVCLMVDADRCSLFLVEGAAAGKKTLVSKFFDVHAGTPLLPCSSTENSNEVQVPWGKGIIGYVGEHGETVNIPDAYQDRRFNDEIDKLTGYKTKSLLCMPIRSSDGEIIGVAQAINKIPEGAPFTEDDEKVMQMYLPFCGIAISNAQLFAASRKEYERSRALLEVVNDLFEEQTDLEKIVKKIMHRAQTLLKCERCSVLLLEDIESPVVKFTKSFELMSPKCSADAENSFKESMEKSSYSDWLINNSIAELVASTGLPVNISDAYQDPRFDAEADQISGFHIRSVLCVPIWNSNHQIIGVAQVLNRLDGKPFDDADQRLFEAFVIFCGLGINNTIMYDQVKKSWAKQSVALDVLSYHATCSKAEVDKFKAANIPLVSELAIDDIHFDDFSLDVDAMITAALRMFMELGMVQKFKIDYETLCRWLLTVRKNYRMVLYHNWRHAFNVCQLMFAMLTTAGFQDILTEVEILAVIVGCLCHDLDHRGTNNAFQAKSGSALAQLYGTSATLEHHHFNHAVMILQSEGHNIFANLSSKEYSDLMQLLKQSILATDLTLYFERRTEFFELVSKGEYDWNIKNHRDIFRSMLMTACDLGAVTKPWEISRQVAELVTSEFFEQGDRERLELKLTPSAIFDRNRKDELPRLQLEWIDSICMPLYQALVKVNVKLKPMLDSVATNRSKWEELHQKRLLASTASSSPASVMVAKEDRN

[6] = target: T1, Muscarinic acetylcholine receptor M1 (Homo sapiens) (UniProt P11229); assay: Binding affinity to human muscarinic M1 receptor stably expressed in CHO cells assessed as increase in intracellular calcium level by measuring binding constant measured after 10 mins by Fluo-8AM dye based FLIPR TETRA method; type: cell-based; conditions: filed as positive allosteric modulator
T1 sequence (whole entry): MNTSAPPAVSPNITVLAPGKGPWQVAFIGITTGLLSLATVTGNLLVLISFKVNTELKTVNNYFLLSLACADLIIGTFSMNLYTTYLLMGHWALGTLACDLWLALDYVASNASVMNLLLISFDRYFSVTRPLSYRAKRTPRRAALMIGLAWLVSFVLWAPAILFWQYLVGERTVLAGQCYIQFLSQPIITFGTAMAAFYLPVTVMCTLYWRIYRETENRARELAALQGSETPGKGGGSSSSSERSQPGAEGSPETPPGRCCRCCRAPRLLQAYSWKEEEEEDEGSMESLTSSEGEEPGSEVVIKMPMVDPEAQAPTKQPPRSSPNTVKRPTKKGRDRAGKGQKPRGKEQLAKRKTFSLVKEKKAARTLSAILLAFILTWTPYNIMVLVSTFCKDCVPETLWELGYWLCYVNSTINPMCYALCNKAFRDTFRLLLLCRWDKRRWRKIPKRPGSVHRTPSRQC

[7] = Toxicity in male Beagle dog assessed as decrease in QTc interval at 3 mg/kg, po administered as single dose observed upto 9 hrs post last dose by telemetry; type: organism-based, Canis lupus familiaris; conditions: in vivo
Outline: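 Crossover telemetry study in dogs at three oral doses (0.3, 1 and 3 mg/kg), N=4. Endpoints were blood pressure, maximum systolic left ventricular pressure, LV +dP/dt max, activity, heart rate, and RR, QT and QTc intervals, followed up to 9 h post dose.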

Mus musculus = assay: In vivo positive allosteric modulation of muscarinic M1 receptor in CD-1 mouse assessed as increase in ACh-induced IP-1 levels in […] tissue administered subcutaneously measured after 2 hrs by HTRF assay; type: functional, organism-based
Outline: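 Mice were dosed subcutaneously with a solution in 5/15/80 DMSO/Solutol/water across a 0.1–10 mg/kg dose series. IP1 accumulation in striatum was measured over a 2 h treatment and expressed as fold increase over baseline for each animal. Compound levels were measured in striatal tissue at 2 h (N=5/dose), and unbound brain concentration was derived from these.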

[8] = target: T2, Muscarinic acetylcholine receptor M1 (Rattus norvegicus) (UniProt P08482); assay: Agonist activity at muscarinic M1 receptor in Sprague-Dawley rat hippocampal slice assessed as increase in CA1 spiked rates by electrophysiological analysis; conditions: filed as agonist
T2 sequence (whole entry): T1 sequence (whole entry) with A5V, T254S, P309S, R320K, A337G, I413V

[9] = Unbound plasma concentration in CD-1 mouse at 3.2 mg/kg, sc measured after 2 hrs by LC-MS/MS analysis; type: ADME, organism-based; conditions: in vivo
[10] = Ratio of AUC in C57BL/6 mouse brain to plasma at 1 mg/kg, sc; type: ADME, organism-based; conditions: brain and plasma, read-out: Ratio AUC
[11] = fCmax in dog at 0.3 mg/kg, po measured after 4 hrs using spray-dried dispersion formulation; type: ADME, organism-based, Canis lupus familiaris; conditions: in vivo
Outline: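 Dogs from the crossover cardiovascular telemetry study (N=4), dosed orally at 0.3, 1 and 3 mg/kg; unbound Cmax extrapolated from 4 h post-dose in-life plasma samples.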

[12] = Oral bioavailability in rat at 0.5 mg/kg; type: ADME, organism-based; conditions: in vivo
[13] = Half-life in rat at 0.5 mg/kg, po or 1 mg/kg, iv; type: ADME, organism-based; conditions: in vivo
[14] = Half life in dog at 0.5 mg/kg, po or 0.1 mg/kg, iv; type: ADME, organism-based, Canis lupus familiaris; conditions: in vivo
[15] = In vivo positive allosteric modulation of muscarinic M1 receptor in CD1 mouse assessed as increase in ACh-induced IP-1 levels in […] tissue at 10 mg/kg, sc measured after 2 hrs by HTRF assay relative to baseline; type: functional
Outline: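 Given sc as a solution in 5/15/80 DMSO/Solutol/water. Striatal IP1 was read 2 h after dosing and expressed as fold increase over baseline. Compound levels were measured in striatal tissue at 2 h (N=5/dose). Each animal's fold increase was plotted against its unbound brain concentration.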

[16] = Ratio of AUC in dog brain to fAUC in dog plasma; type: ADME, cell-free, Canis lupus familiaris; conditions: in vivo
[17] = Unbound plasma concentration in scopolamine-induced Wistar rat model at 0.32 mg/kg, po measured after 1 hr; type: ADME, organism-based; conditions: in vivo
Outline: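 Plasma sampled 1 h after oral dosing in satellite animals (N=2/dose) given the same dosing solution as the water-maze study (suspension in 0.5% methylcellulose in water); unbound concentration reported as the group average.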

[18] = Toxicity in dog assessed as emesis at 3 mg/kg, po using spray-dried dispersion formulation; type: organism-based, Canis lupus familiaris; conditions: in vivo
Outline: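 Dogs received single escalating oral doses as a spray-dried dispersion (10% drug loading with HPMCAS-M). The dispersion was suspended in 0.5 wt% methylcellulose/0.5 wt% HPMCAS in 20 mM tris buffer, pH 7.4. One dog per sex per dose was used, and clinical signs were recorded.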

[19] = target: T2, Muscarinic acetylcholine receptor M1 (Rattus norvegicus); assay: Positive allosteric modulation of muscarinic M1 receptor in Sprague-Dawley rat hippocampal slice assessed as increase in carbachol-induced CA1 spiked rates by electrophysiological analysis; conditions: filed as positive allosteric modulator
[20] = Positive allosteric modulation of muscarinic M2/M3 receptor in Hartley guinea pig ileum assessed as increase in donepezil-induced stimulation of contraction in presence of mAChR antagonist atropine; type: tissue-based, Cavia porcellus
Outline: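 PAM mode used guinea pig ileum in a tissue bath. Contraction concentration–response curves were run in the presence of an EC20 of donepezil, with or without atropine.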

[21] = target: Muscarinic acetylcholine receptor M3 (Homo sapiens, UniProt P20309); assay: Agonist activity at human recombinant muscarinic M3 receptor stably expressed in CHO cells assessed as increase in intracellular calcium level up to 10 uM incubated for 10 mins by Fluo-8AM dye based FLIPR TETRA method; type: cell-based
Muscarinic acetylcholine receptor M3, sequence (P20309 whole entry): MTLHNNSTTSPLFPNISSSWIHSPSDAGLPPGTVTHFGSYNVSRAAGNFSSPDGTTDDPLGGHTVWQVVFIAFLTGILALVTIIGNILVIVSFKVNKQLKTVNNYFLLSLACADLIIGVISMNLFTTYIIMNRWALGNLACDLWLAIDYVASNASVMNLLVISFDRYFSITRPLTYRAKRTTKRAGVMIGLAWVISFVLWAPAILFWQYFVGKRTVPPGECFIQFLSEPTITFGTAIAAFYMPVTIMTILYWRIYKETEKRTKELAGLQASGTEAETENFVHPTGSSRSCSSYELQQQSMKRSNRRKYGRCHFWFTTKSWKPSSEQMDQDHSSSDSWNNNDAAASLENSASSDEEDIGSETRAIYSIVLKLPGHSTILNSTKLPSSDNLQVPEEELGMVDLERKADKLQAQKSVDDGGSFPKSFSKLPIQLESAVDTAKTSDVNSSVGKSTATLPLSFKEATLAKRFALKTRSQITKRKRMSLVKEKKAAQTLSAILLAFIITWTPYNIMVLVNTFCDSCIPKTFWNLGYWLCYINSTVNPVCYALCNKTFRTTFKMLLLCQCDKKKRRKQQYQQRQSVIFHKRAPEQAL

With `Cc1cnc(C(=O)N[C@H]2CCOC[C@@H]2O)cc1Cc1ccc(-c2cscn2)cc1` the Kp uu at 1 h [1] was 0.34, the Activity [2] was “Toxic” and the CLint scaled [3] was less than 8 mL/min/kg. The Kp uu [4] was 0.3, the IC50 [5] was 4.94 µM and the Kb [6] was 5 µM. For the same compound, the Activity [7] was “Toxic”, the Activity (Mus musculus) was “Dose-dependent effect” and the Activity [8] was “Dose-dependent effect”. The “Cp(f)” value [9] was 176 nM, the Kp [10] was 0.2 and the fCmax [11] was 41 nM. It also gave a bioavailability [12] of 112%, a half-life [13] of 5.58 h and a half-life [14] of 5.17 h. The “fold change (FC)” value [15] was 42, the “Ratio AUC” value [16] was 0.6 and the “Cp(f)” value [17] was 3.7 nM. The Activity [18] was “Toxic”, the Activity [19] was “Dose-dependent effect” and the Activity [20] was “Not Active”. The Activity [21] was “Not Active”.
